Published values gathered from unrelated publications.
Compare with care: the assays were run in different laboratories.
ABL1 F317I phosphorylated: Tyrosine-protein kinase ABL1, phosphorylated (ABL1, Homo sapiens, UniProt P00519, F317I)
ABL1 M351T phosphorylated: Tyrosine-protein kinase ABL1, phosphorylated (ABL1, Homo sapiens, UniProt P00519, M351T)
ABL1 E255K phosphorylated: Tyrosine-protein kinase ABL1, phosphorylated (ABL1, Homo sapiens, UniProt P00519, E255K)
ABL1 Y253F phosphorylated: Tyrosine-protein kinase ABL1, phosphorylated (ABL1, Homo sapiens, UniProt P00519, Y253F)
ABL1 F317L: Tyrosine-protein kinase ABL1 (ABL1, Homo sapiens, UniProt P00519, F317L)
ABL1 H396P phosphorylated: Tyrosine-protein kinase ABL1, phosphorylated (ABL1, Homo sapiens, UniProt P00519, H396P)
ABL1 T315I phosphorylated: Tyrosine-protein kinase ABL1, phosphorylated (ABL1, Homo sapiens, UniProt P00519, T315I)
ABL1 H396P non-phosphorylated: Tyrosine-protein kinase ABL1, non-phosphorylated (ABL1, Homo sapiens, UniProt P00519, H396P)
ABL1 F317I non-phosphorylated: Tyrosine-protein kinase ABL1, non-phosphorylated (ABL1, Homo sapiens, UniProt P00519, F317I)
ABL1 F317L phosphorylated: Tyrosine-protein kinase ABL1, phosphorylated (ABL1, Homo sapiens, UniProt P00519, F317L)

SMILES | target | assay | setting | remaining binding [%]
O=C(NS(=O)(=O)c1ccc(NCC2CCOCC2)c([N+](=O)[O-])c1)c1ccc(N2CCN(Cc3ccc(C(F)(F)F)cc3-c3ccc(Cl)cc3)CC2)cc1Oc1cnc2[nH]ccc2c1 | Tyrosine-protein kinase ABL1, non-phosphorylated (ABL1, Homo sapiens, UniProt P00519, Q252H) | cell-free assay, competition with immobilised ligand | 1 µM | 100
O=C(c1ccc(Nc2ncc(Cl)c(-c3cc4ccccc4s3)n2)cc1)N1CCC(N2CCCC2)CC1 | ABL1 F317I phosphorylated | binding, competition with immobilised ligand | 1 µM | 100
COc1ccnn2ncc(-c3ccnc(N(C)C)n3)c12 | Tyrosine-protein kinase ABL1 (ABL1, Homo sapiens, UniProt P00519, F317I) | binding | 1 µM | 82
c1cncc(-c2cccc(Nc3nccc(NC4CCCCC4)n3)c2)c1 | ABL1 M351T phosphorylated | binding, competition with immobilised ligand | 10 µM | 38
CCN1CCN(Cc2ccc(C(=O)Nc3ccc(C)c(Oc4ccc5c(c4)CC(=O)N5)c3)cc2C(F)(F)F)CC1 | Tyrosine-protein kinase ABL1, phosphorylated (ABL1, Homo sapiens, UniProt P00519) | binding, competition with immobilised ligand | 1 µM | 34
O=C(NC[C@@H]1[C@H]2CN(C(=O)OCc3cc(C(F)(F)F)cc(C(F)(F)F)c3)C[C@@H]12)c1ccc2[nH]nnc2c1 | ABL1 E255K phosphorylated | binding, competition with immobilised ligand | 1 µM | 92
COc1cnc(Nc2cccc(S(N)(=O)=O)c2)nc1N1CCN(c2ccccc2)C(=O)C1 | ABL1 Y253F phosphorylated | binding, competition with immobilised ligand | 1 µM | 82
CN(C)c1ncc(F)c(-c2cnn3ncccc23)n1 | Tyrosine-protein kinase ABL1, non-phosphorylated (ABL1, Homo sapiens, UniProt P00519) | binding, competition with immobilised ligand | 1 µM | 89
O=C(c1ccc(Nc2ncc(Cl)c(-c3ccc(Cl)s3)n2)cc1)N1CCC(N2CCCC2)CC1 | ABL1 Y253F phosphorylated | binding, competition with immobilised ligand | 1 µM | 5
O=C(NCC1CCOCC1)c1n[nH]cc1NC(=O)c1c(F)cccc1F | Tyrosine-protein kinase ABL1, non-phosphorylated (ABL1, Homo sapiens, UniProt P00519, T315I) | binding, competition with immobilised ligand | 1 µM | 90
CC1CCCN1c1nccc(-c2cnn3ncccc23)n1 (centres unmarked) | ABL1 F317L | binding | 1 µM | 96
Nc1ncc2c(n1)-c1c([nH]c3ccc(C#CC4CC4)cc13)CCCC2 | ABL1 H396P phosphorylated | binding, competition with immobilised ligand | 1 µM | 93
C=CC(=O)N1CCC(C(=O)NCC(=O)N2CCN(c3nc(-c4cnc(N)nc4C(F)F)nc(N4CCOCC4)n3)CC2)CC1 | ABL1 M351T phosphorylated | binding, competition with immobilised ligand | 1 µM | 99
C[C@H]1CCN(c2nccc(-c3cnn4ncccc34)n2)C1 | Tyrosine-protein kinase ABL1 (ABL1, Homo sapiens, UniProt P00519, M351T) | binding | 1 µM | 75
Cc1cnc(Nc2ccc(C(=O)N3CCC(N4CCCC4)CC3)cc2)nc1-c1cc2ccccc2s1 | Tyrosine-protein kinase ABL1, phosphorylated (ABL1, Homo sapiens, UniProt P00519, Q252H) | binding, competition with immobilised ligand | 1 µM | 1.4
COc1ncc2cc3ccccc3nc2c1C#N | ABL1 M351T phosphorylated | cell-free assay, competition with immobilised ligand | 5 µM | 100

SMILES | target | assay | setting | remaining binding [%]
CN(C)CC#Cc1ccc(OCCCc2sc(N3CCc4cccc(C(=O)Nc5nc6ccccc6s5)c4C3)nc2C(=O)O)c(F)c1 | ABL1 T315I phosphorylated | cell-free assay, competition with immobilised ligand | 1 µM | 92
O=C(NCCCN1CCOCC1)c1ccc(Nc2ncc(Cl)c(-c3ccc(Cl)s3)n2)cc1 | Tyrosine-protein kinase ABL1, non-phosphorylated (ABL1, Homo sapiens, UniProt P00519, F317L) | binding, competition with immobilised ligand | 1 µM | 71
C[C@@H](c1ccc(-n2cnc3c(N)ncnc32)cc1)N1CCc2nn(C)c(Cc3ccccc3)c2C1=O | ABL1 E255K phosphorylated | binding, competition with immobilised ligand | 0.1 µM | 70
CN(c1nccc(-c2cnn3ncccc23)n1)C1CC1 | Tyrosine-protein kinase ABL1 (ABL1, Homo sapiens, UniProt P00519, T315I) | binding | 1 µM | 100
O=C(O)[C@@H]1[C@@H](Cn2nnc3ccccc3c2=O)CC[C@H]1C(=O)c1ccc(OCCC2CCOCC2)cc1 | ABL1 H396P non-phosphorylated | cell-free assay, competition with immobilised ligand | 1 µM | 97
CNC(=O)[C@@H]1CC[C@@H](n2c(-c3ccc4cnccc4c3)nc3ccc(C(=O)NCc4cccc(C(N)=O)c4)cc32)C1 | ABL1 F317I non-phosphorylated | binding, competition with immobilised ligand | 1 µM | 100
O=C(c1ccc(Nc2nccc(-c3cc4ccccc4s3)n2)cc1)N1CCC(N2CCCC2)CC1 | ABL1 F317I phosphorylated | binding, competition with immobilised ligand | 1 µM | 99
CN(C(=O)c1ccccc1)c1cc(N(C)c2ccc3c(c2)CCc2ccc(C(=O)NCCN4CCOCC4)cc2C3=O)ccc1F | ABL1 H396P phosphorylated | cell-free assay, competition with immobilised ligand | 1 µM | 100
O=C(Nc1c[nH]nc1C(=O)NC1CCNCC1)c1cc(F)cc(F)c1 | ABL1 H396P phosphorylated | binding, competition with immobilised ligand | 1 µM | 100
N[C@@H]1CCN(c2nccc(-c3cnn4ncccc34)n2)C1 | Tyrosine-protein kinase ABL1 (ABL1, Homo sapiens, UniProt P00519, E255K) | binding | 1 µM | 100
C[C@@]1(Cc2ccc(C#N)cc2)C(=O)N(c2cc(Cl)cc(Cl)c2)c2ncc(C(=O)NC3(c4nc(C5CCC5)no4)CC3)n21 | ABL1 F317I non-phosphorylated | binding, competition with immobilised ligand | 1 µM | 94
O=C(NCCCN1CCOCC1)c1ccc(Nc2nccc(-c3cc4ccccc4s3)n2)cc1 | ABL1 T315I phosphorylated | binding, competition with immobilised ligand | 1 µM | 41
C[C@@H]1CN(c2cc(-c3nn(C)c4ccc(OC5(C)CC5)cc34)ncn2)C[C@H](C)O1 | ABL1 H396P non-phosphorylated | cell-free assay, competition with immobilised ligand | 1 µM | 75
COc1cnc(Nc2cccc(S(N)(=O)=O)c2)nc1N1CCN(c2ccccc2)CC1 | ABL1 F317L phosphorylated | binding, competition with immobilised ligand | 1 µM | 74
CCOCCn1cc(C(=O)Nc2ccc(-n3nc(-c4cccnc4)cc3C(F)(F)F)cn2)ccc1=O | ABL1 F317L phosphorylated | cell-free assay, competition with immobilised ligand | 1 µM | 79
CN(CCCC(F)(F)F)c1nccc(-c2cnn3ncccc23)n1 | ABL1 F317L | binding | 1 µM | 100
